Laboratory results as given in ChEMBL document CHEMBL2057188, “Hybridizing ability and nuclease resistance profile of backbone modified cationic phosphorothioate oligonucleotides” (Bioorg Med Chem, 2012).

Key:
[1] = Stability in presence of Crotalus admanteus venom phosphodiesterase assessed as intact compound level at 5.5 uM in 50 mM Tris-Hcl buffer (pH 7.5) containing 10 mM MgCl2 incubated for 15 mins at 37 degC by HPLC; assay type: ADME; settings: pH 7.5, 0.25 h
How it was run: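 12-mers are first trimmed from the 3′ end with the venom 3′-exonuclease to give 7-mer substrates, which are purified by RP-HPLC. These are then re-incubated with enzyme in 50 mM Tris-HCl pH 7.5 with 10 mM MgCl2 at 37 °C for 15 min. The enzyme is heat-inactivated at 90 °C for 5 min, and the fraction of intact ODN remaining is quantified by HPLC.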

Nucleic Acid [2] = test: (§1) DNA hybridizing activity at single stranded DNA assessed as thermal stability of duplexes formed between compound and complimentary ssDNA by measuring melting temperature at 4 uM in presence of 10 mM pH 7.2 sodium phosphate buffer containing 100 mM NaCl by UV based melting experiment; assay type: nucleic-acid assay
Nucleic Acid [3] = test: (§2) DNA hybridizing activity at 22 bp double stranded DNA assessed as thermal stability of duplexes formed between compound and complimentary dsDNA by measuring change in melting temperature at 1.5 uM in presence of 7 mM pH 5.5 sodium phosphate buffer containing 140 mM K, 10 mM MgCl2 by UV based melting experiment; assay type: nucleic-acid assay
Nucleic Acid [4] = test: as §2, with “measuring” for “measuring change in”; assay type: nucleic-acid assay
Nucleic Acid [5] = test: (§3) DNA hybridizing activity at single stranded RNA assessed as thermal stability of duplexes formed between compound and complimentary ssRNA by measuring melting temperature at 4 uM in presence of 10 mM pH 7.2 sodium phosphate buffer containing 100 mM NaCl by UV based melting experiment; assay type: nucleic-acid assay
Nucleic Acid [6] = test: as §3, with “measuring change in” for “measuring”, “experiment relative to untreated control” for “experiment”; assay type: nucleic-acid assay
Nucleic Acid [7] = test: as §1, with “measuring change in” for “measuring”, “experiment relative to untreated control” for “experiment”; assay type: nucleic-acid assay

Row | SMILES | Stability [1] | also measured
1 | Cc1cn([C@H]2C[C@H](OP(=O)(O)O)[C@@H](CO[P@@](=O)(O[C@H]3C[C@H](n4cc(C)c(=O)[nH]c4=O)O[C@@H]3COP(=O)(O)O[C@H]3C[C@H](n4cc(C)c(=O)[nH]c4=O)O[C@@H]3COP(=O)(O)O[C@H]3C[C@H](n4cc(C)c(=O)[nH]c4=O)O[C@@H]3COP(=O)(O)O[C@H]3C[C@H](n4ccc(N)nc4=O)O[C@@H]3COP(=O)(O)O[C@H]3C[C@H](n4ccc(N)nc4=O)O[C@@H]3COP(=O)(O)O[C@H]3C[C@H](n4ccc(N)nc4=O)O[C@@H]3CO)SCCN)O2)c(=O)[nH]c1=O | Stable | 
2 | Cc1cn([C@H]2C[C@H](OP(=O)(O)O)[C@@H](CO[P@](=O)(O[C@H]3C[C@H](n4cc(C)c(=O)[nH]c4=O)O[C@@H]3COP(=O)(O)O[C@H]3C[C@H](n4cc(C)c(=O)[nH]c4=O)O[C@@H]3COP(=O)(O)O[C@H]3C[C@H](n4cc(C)c(=O)[nH]c4=O)O[C@@H]3COP(=O)(O)O[C@H]3C[C@H](n4ccc(N)nc4=O)O[C@@H]3COP(=O)(O)O[C@H]3C[C@H](n4ccc(N)nc4=O)O[C@@H]3COP(=O)(O)O[C@H]3C[C@H](n4ccc(N)nc4=O)O[C@@H]3CO)SCCN)O2)c(=O)[nH]c1=O | Stable | 
3 | Cc1cn([C@H]2C[C@H](OP(=O)(O)O)[C@@H](CO[P@@](=O)(S)O[C@H]3C[C@H](n4cc(C)c(=O)[nH]c4=O)O[C@@H]3COP(=O)(O)O[C@H]3C[C@H](n4cc(C)c(=O)[nH]c4=O)O[C@@H]3COP(=O)(O)O[C@H]3C[C@H](n4cc(C)c(=O)[nH]c4=O)O[C@@H]3COP(=O)(O)O[C@H]3C[C@H](n4ccc(N)nc4=O)O[C@@H]3COP(=O)(O)O[C@H]3C[C@H](n4ccc(N)nc4=O)O[C@@H]3COP(=O)(O)O[C@H]3C[C@H](n4ccc(N)nc4=O)O[C@@H]3CO)O2)c(=O)[nH]c1=O | Stable | 
4 | Cc1cn([C@H]2C[C@H](OP(=O)(O)O)[C@@H](CO[P@@](=O)(O[C@H]3C[C@H](n4cc(C)c(=O)[nH]c4=O)O[C@@H]3COP(=O)(O)O[C@H]3C[C@H](n4cc(C)c(=O)[nH]c4=O)O[C@@H]3COP(=O)(O)O[C@H]3C[C@H](n4cc(C)c(=O)[nH]c4=O)O[C@@H]3COP(=O)(O)O[C@H]3C[C@H](n4ccc(N)nc4=O)O[C@@H]3COP(=O)(O)O[C@H]3C[C@H](n4ccc(N)nc4=O)O[C@@H]3COP(=O)(O)O[C@H]3C[C@H](n4ccc(N)nc4=O)O[C@@H]3CO)SCCCCCCN)O2)c(=O)[nH]c1=O | Stable | 
5 | Cc1cn([C@H]2C[C@H](OP(=O)(O)O)[C@@H](CO[P@](=O)(S)O[C@H]3C[C@H](n4cc(C)c(=O)[nH]c4=O)O[C@@H]3COP(=O)(O)O[C@H]3C[C@H](n4cc(C)c(=O)[nH]c4=O)O[C@@H]3COP(=O)(O)O[C@H]3C[C@H](n4cc(C)c(=O)[nH]c4=O)O[C@@H]3COP(=O)(O)O[C@H]3C[C@H](n4ccc(N)nc4=O)O[C@@H]3COP(=O)(O)O[C@H]3C[C@H](n4ccc(N)nc4=O)O[C@@H]3COP(=O)(O)O[C@H]3C[C@H](n4ccc(N)nc4=O)O[C@@H]3CO)O2)c(=O)[nH]c1=O | Stable | 
6 | Cc1cn([C@H]2C[C@H](OP(=O)(O)O)[C@@H](CO[P@](=O)(O[C@H]3C[C@H](n4cc(C)c(=O)[nH]c4=O)O[C@@H]3COP(=O)(O)O[C@H]3C[C@H](n4cc(C)c(=O)[nH]c4=O)O[C@@H]3COP(=O)(O)O[C@H]3C[C@H](n4cc(C)c(=O)[nH]c4=O)O[C@@H]3COP(=O)(O)O[C@H]3C[C@H](n4ccc(N)nc4=O)O[C@@H]3COP(=O)(O)O[C@H]3C[C@H](n4ccc(N)nc4=O)O[C@@H]3COP(=O)(O)O[C@H]3C[C@H](n4ccc(N)nc4=O)O[C@@H]3CO)SCCCCCCN)O2)c(=O)[nH]c1=O | Stable | 
7 | Cc1cn([C@H]2C[C@H](OP(=O)(O)OC[C@H]3O[C@@H](n4cc(C)c(=O)[nH]c4=O)C[C@@H]3OP(=O)(O)OC[C@H]3O[C@@H](n4cc(C)c(=O)[nH]c4=O)C[C@@H]3O[P@](=O)(OC[C@H]3O[C@@H](n4cc(C)c(=O)[nH]c4=O)C[C@@H]3OP(=O)(O)OC[C@H]3O[C@@H](n4cc(C)c(=O)[nH]c4=O)C[C@@H]3OP(=O)(O)OC[C@H]3O[C@@H](n4cc(C)c(=O)[nH]c4=O)C[C@@H]3OP(=O)(O)OC[C@H]3O[C@@H](n4ccc(N)nc4=O)C[C@@H]3OP(=O)(O)OC[C@H]3O[C@@H](n4ccc(N)nc4=O)C[C@@H]3OP(=O)(O)OC[C@H]3O[C@@H](n4ccc(N)nc4=O)C[C@@H]3OP(=O)(O)O)SCCNCCCN)[C@@H](COP(=O)(O)O[C@H]3C[C@H](n4ccc(N)nc4=O)O[C@@H]3COP(=O)(O)O[C@H]3C[C@H](n4ccc(N)nc4=O)O[C@@H]3COP(=O)(O)O[C@H]3C[C@H](n4ccc(N)nc4=O)O[C@@H]3CO)O2)c(=O)[nH]c1=O |  | Tm (Nucleic Acid [2]): 40 °C; ΔTm (Nucleic Acid [3]): -1 °C; Tm (Nucleic Acid [4]): 25 °C; Tm (Nucleic Acid [5]): 44 °C; ΔTm (Nucleic Acid [6]): -2 °C; ΔTm (Nucleic Acid [7]): -2 °C
